Test results: ChEMBL document CHEMBL4402599 (J Med Chem, 2020)

Legend:
[1] = biological target: Inositol 1,4,5-trisphosphate-gated calcium channel ITPR1 (Rattus norvegicus) (UniProt P29994); experiment: Agonist activity at rat IP3R1 expressed in HEK cells assessed as increase in calcium release in cytosol by measuring fluorescence signal at 300 uM by Mag-Fluo4 dye based assay relative to control; assay type: cell-based
Summary of the method: (§1)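 HEK-293 cells lacking all three IP3R subtypes (CRISPR), stably transfected with rat IP3R1 (S1 splice site absent), G418-selected monoclonal line. ER loaded with Mag-Fluo-4 AM (20 μM, 1 h, 22 °C), saponin-permeabilized, in Ca2+-free cytosol-like medium, pH 7.0, 220 nM free Ca2+. MgATP 1.5 mM loads stores, CPA 10 μM added, ligand 60 s later. Read-out is fluorescence at 485/520 nm, 20 °C. Release is % of (Ffull − Fempty). Hill fit; 5–11 experiments in duplicate.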

[2] = Drug degradation at 4 degree C measured after 3 weeks by 31P-NMR analysis; assay type: physicochemical; conditions: read-out: Drug degradation
[3] = Drug metabolism assessed as catalytic hydrogenolysis by measuring beta-D-glucopyranosyl 1,3,4-trisphosphate triethylammonium formation by 31P-NMR analysis
[4] = biological target: Inositol 1,4,5-trisphosphate-gated calcium channel ITPR1 (Rattus norvegicus) (UniProt P29994); experiment: Ratio of EC50 for partial agonist activity at rat IP3R1 expressed in HEK cells assessed as increase in calcium release in cytosol by measuring fluorescence signal by Mag-Fluo4 dye based assay to Kd for binding affinity to IP3R1 in Wistar rat cerebellar membrane; assay type: cell-based
Summary of the method: (§2)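 Ratio of EC50 from Mag-Fluo-4 Ca2+ release in permeabilized rat IP3R1-HEK cells to Kd from [3H]-IP3 competition with rat cerebellar membranes. Calculated from the difference of log values (pEC50 − pKd); given as mean with 95% CI.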

[5] = biological target: Inositol 1,4,5-trisphosphate-gated calcium channel ITPR1 (Rattus norvegicus) (UniProt P29994); experiment: Partial agonist activity at rat IP3R1 expressed in HEK cells assessed as increase in calcium release in cytosol by measuring fluorescence signal by Mag-Fluo4 dye based assay relative to inositol-1,4,5-triphosphate; assay type: cell-based; summary of the method: as §1
[6] = biological target: T1, Inositol 1,4,5-trisphosphate-gated calcium channel ITPR1 (Rattus norvegicus, UniProt P29994); experiment: Displacement of [3H]-IP3 from IP3R1 in Wistar rat cerebellar membrane measured after 5 mins by liquid scintillation counting method; assay type: cell membranes, Cerebellum
T1 sequence (P29994 whole entry): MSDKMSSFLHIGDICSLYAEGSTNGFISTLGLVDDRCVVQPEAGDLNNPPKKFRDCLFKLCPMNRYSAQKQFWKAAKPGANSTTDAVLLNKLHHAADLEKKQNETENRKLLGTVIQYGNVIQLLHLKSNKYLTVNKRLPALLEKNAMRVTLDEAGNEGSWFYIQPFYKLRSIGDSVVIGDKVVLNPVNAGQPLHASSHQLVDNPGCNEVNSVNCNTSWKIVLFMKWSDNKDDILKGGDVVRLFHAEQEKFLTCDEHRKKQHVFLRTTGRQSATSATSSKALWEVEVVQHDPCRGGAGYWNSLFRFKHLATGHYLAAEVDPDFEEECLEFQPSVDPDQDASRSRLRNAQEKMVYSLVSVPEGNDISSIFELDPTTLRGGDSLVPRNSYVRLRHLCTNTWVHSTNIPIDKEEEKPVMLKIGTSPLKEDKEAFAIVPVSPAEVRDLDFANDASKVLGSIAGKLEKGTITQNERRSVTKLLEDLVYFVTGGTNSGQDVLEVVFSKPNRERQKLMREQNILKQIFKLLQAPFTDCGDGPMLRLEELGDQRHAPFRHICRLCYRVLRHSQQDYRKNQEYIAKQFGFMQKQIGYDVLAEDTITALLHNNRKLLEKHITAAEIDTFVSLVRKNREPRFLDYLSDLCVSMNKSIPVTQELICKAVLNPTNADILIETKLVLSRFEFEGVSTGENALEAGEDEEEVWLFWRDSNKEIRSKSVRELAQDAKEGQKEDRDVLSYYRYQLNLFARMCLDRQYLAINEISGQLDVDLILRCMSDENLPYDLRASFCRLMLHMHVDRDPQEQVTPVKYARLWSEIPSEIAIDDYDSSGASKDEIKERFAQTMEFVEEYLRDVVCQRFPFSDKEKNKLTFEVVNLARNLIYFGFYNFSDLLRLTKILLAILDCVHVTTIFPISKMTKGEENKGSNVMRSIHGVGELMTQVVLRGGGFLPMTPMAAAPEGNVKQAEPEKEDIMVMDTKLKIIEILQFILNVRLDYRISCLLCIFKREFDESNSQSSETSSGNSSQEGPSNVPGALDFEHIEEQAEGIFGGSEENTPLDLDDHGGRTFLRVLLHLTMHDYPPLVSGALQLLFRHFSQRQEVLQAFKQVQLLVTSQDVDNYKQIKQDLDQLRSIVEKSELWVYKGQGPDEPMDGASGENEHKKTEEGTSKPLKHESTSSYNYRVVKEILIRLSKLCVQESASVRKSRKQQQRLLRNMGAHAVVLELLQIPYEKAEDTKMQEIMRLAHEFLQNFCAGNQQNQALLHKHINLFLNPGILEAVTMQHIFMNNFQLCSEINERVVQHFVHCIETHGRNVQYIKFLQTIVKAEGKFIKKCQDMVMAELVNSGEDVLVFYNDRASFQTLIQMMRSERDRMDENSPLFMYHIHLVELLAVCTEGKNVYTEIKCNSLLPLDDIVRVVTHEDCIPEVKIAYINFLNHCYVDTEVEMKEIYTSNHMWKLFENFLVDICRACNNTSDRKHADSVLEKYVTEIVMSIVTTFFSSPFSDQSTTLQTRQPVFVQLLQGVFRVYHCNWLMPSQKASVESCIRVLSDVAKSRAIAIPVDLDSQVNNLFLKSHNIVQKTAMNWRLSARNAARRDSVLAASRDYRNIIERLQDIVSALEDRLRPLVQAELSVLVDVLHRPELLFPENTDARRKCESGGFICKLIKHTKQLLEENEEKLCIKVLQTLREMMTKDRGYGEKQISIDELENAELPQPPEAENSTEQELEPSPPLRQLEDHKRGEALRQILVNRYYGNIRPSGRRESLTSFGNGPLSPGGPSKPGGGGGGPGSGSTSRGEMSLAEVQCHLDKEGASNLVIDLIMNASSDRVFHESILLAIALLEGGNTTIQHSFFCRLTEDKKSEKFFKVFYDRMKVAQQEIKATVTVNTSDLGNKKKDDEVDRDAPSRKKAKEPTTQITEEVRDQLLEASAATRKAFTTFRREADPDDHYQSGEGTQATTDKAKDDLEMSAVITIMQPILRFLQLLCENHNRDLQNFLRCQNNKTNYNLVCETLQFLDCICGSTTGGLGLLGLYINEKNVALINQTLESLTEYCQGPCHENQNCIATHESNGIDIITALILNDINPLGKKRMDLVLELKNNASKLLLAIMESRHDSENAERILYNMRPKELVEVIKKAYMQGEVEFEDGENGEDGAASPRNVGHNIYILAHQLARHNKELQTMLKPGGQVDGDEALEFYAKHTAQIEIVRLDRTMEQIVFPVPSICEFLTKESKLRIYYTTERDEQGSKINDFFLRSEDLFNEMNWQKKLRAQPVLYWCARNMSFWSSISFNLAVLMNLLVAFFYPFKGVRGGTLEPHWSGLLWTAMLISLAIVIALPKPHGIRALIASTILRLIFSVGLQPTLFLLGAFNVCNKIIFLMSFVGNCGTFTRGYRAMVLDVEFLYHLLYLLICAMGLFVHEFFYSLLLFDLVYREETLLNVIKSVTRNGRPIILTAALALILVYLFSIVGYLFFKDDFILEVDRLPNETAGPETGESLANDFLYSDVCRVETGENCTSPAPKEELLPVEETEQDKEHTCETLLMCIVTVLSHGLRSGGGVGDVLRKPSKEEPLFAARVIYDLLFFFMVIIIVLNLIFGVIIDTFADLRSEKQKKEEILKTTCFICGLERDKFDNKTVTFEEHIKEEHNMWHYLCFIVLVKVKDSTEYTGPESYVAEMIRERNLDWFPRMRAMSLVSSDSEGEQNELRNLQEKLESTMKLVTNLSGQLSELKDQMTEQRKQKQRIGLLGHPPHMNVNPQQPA

[7] = biological target: T1, Inositol 1,4,5-trisphosphate-gated calcium channel ITPR1; experiment: Partial agonist activity at rat IP3R1 expressed in HEK cells assessed as increase in calcium release in cytosol by measuring fluorescence signal by Mag-Fluo4 dye based assay; assay type: cell-based; summary of the method: as §1
[8] = biological target: Inositol 1,4,5-trisphosphate-gated calcium channel ITPR1 (Rattus norvegicus) (UniProt P29994); experiment: Ratio of EC39 for partial agonist activity at rat IP3R1 expressed in HEK cells assessed as increase in calcium release in cytosol by measuring fluorescence signal by Mag-Fluo4 dye based assay to Kd for binding affinity to IP3R1 in Wistar rat cerebellar membrane; assay type: cell-based
[9] = biological target: T1, Inositol 1,4,5-trisphosphate-gated calcium channel ITPR1; experiment: Agonist activity at rat IP3R1 expressed in HEK cells assessed as increase in calcium release in cytosol by measuring fluorescence signal by Mag-Fluo4 dye based assay; assay type: cell-based
[10] = biological target: Inositol 1,4,5-trisphosphate-gated calcium channel ITPR1 (Rattus norvegicus) (UniProt P29994); experiment: Ratio of EC50 for agonist activity at rat IP3R1 expressed in HEK cells assessed as increase in calcium release in cytosol by measuring fluorescence signal by Mag-Fluo4 dye based assay to Kd for binding affinity to IP3R1 in Wistar rat cerebellar membrane; assay type: cell-based; summary of the method: as §2
[11] = biological target: Inositol 1,4,5-trisphosphate-gated calcium channel ITPR1 (Rattus norvegicus) (UniProt P29994); experiment: Agonist activity at rat IP3R1 expressed in HEK cells assessed as increase in calcium release in cytosol by measuring fluorescence signal by Mag-Fluo4 dye based assay relative to control; assay type: cell-based; summary of the method: as §1
[12] = Stability of compound in D2O at pH 7 under room temperature measured after 2 months by H-NMR spectroscopy; assay type: physicochemical; conditions: buffer, pH 7, 1461 h
Summary of the method: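 Triethylammonium salt left in D2O at pH 7, room temperature; degradation followed over time.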

[13] = Stability of compound assessed as basic hydrolysis at pH 14 measured after 1 day by H-NMR spectroscopy; assay type: physicochemical; conditions: buffer, pH 14, 24 h
Summary of the method: (§3)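 Hydrolysis followed after 1 day at pH 1 or at pH 14.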

[14] = Stability of compound assessed as acidic hydrolysis at pH 1 measured after 1 day by H-NMR spectroscopy; assay type: physicochemical; conditions: buffer, pH 1, 24 h; summary of the method: as §3
[15] = Stability of compound assessed as basic hydrolysis at pH 10 measured after 1 week by H-NMR spectroscopy; assay type: physicochemical; conditions: buffer, pH 10, 168 h
Summary of the method: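 Kept at pH 10 for one week and checked for degradation.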

`CO[C@H]1O[C@H](COP(=O)(O)O)[C@@H](O)[C@H](OP(=O)(O)O)[C@H]1OP(=O)(O)O` gave an Activity [1] of 4.3%.
With `O=P(OCc1ccccc1)(OCc1ccccc1)O[C@@H]1O[C@H](COCc2ccccc2)[C@@H](OP(=O)(OCc2ccccc2)OCc2ccccc2)[C@H](OP(=O)(OCc2ccccc2)OCc2ccccc2)[C@H]1OCc1ccccc1` the degraded at 504 h [2] was 30% and the Drug metabolism [3] was “Metabolite detected”.
For `CO[C@@H]1O[C@@H](COP(=O)(O)O)[C@H](OP(=O)(O)O)[C@@H](O)[C@@H]1OP(=O)(O)O`, the Ratio [4] was 191, the Activity [5] was 53.1% and the Kd [6] was 0.549 µM. The EC50 [7] was 104 µM and the Ratio [8] was 462.
Compound `Nc1ncnc2c1ncn2[C@@H]1O[C@H](CO)[C@@H](O[C@H]2O[C@H](CO)[C@@H](OP(=O)(O)O)[C@H](OP(=O)(O)O)[C@H]2O)[C@H]1OP(=O)(O)O` [ADENOPHOSTIN A] has an EC50 [9] of 0.024 µM, a Kd [6] of 0.0014 µM and a Ratio [10] of 17.
With `CCN(CC)CC.CCN(CC)CC.CCN(CC)CC.O=P(O)(O)O[C@@H]1O[C@H](CO)[C@@H](OP(=O)(O)O)[C@H](OP(=O)(O)O)[C@H]1O` the Activity [11] was 75.2%, the EC50 [9] was 0.08 µM and the Stability [12] was “Stable”. The Stability [13] was “Unstable”, the Stability [14] was “Unstable” and the Stability [15] was “Stable”. It also gave a Kd [6] of 0.0112 µM and a Ratio [10] of 7.
`CO[C@H]1O[C@H](COP(=O)(O)O)[C@@H](OP(=O)(O)O)[C@H](O)[C@H]1OP(=O)(O)O` gave an Activity [1] of 5.9%.
In the case of `CO[C@@H]1O[C@@H](COP(=O)(O)O)[C@H](O)[C@@H](OP(=O)(O)O)[C@@H]1OP(=O)(O)O`, the Ratio [4] is reported as 71, the Activity [5] is reported as 56.2% and the Kd [6] is reported as 1.23 µM. It also gave an EC50 [7] of 87.7 µM and a Ratio [8] of 132.
In the case of `CCN(CC)CC.CCN(CC)CC.CCN(CC)CC.O=P(O)(O)O[C@H]1O[C@H](CO)[C@@H](OP(=O)(O)O)[C@H](OP(=O)(O)O)[C@H]1O`, the Activity [11] is reported as 78.8%, the EC50 [9] is reported as 2.96 µM and the Stability [12] is reported as “Stable”. For the same compound, the Stability [13] was “Unstable”, the Stability [14] was “Unstable” and the Stability [15] was “Stable”. The Kd [6] was 0.129 µM and the Ratio [10] was 23.
